The target in assay [1] is T1, Apelin receptor (Homo sapiens, UniProt P35414).
T1 sequence (P35414 whole entry): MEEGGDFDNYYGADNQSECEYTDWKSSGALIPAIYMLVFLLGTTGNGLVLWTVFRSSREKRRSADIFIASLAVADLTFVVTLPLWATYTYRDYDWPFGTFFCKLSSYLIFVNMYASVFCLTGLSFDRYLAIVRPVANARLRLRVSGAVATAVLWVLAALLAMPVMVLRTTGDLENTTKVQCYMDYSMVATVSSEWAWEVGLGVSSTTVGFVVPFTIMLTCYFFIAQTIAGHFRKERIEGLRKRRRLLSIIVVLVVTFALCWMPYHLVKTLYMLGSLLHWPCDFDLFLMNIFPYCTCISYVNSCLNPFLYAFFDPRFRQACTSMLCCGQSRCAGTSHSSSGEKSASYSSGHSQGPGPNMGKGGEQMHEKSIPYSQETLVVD
Nature of the assay: Displacement of [125I] [NIe75,Tyr77]Pyr-apelin-13 from YFP-tagged human APJ receptor expressed in HEK293 cells incubated for 1 hr by gamma counting analysis. Format: cell-based.

For assay [2], the target named is T1, Apelin receptor. Nature of the assay: Agonist activity at human APJ receptor expressed in HEK293T cells co-expressing Galphai1 RlucII assessed as dissociation of Galphai1 from Gbetta/gamma subunit measured using coelenterazine luciferase substrate incubated for 5 mins by BRET assay. Format: functional, cell-based, HEK293. (BRET reads energy transfer from a luciferase to a nearby fluorophore.)

The target of assay [3] is T1, Apelin receptor. The experiment in a line: Agonist activity at human APJ receptor expressed in HEK293T cells co-expressing PDZ-Rho-Gef-RLucll and rGFP-CAAX assessed as induction of recruitment of Galpha12 to cell membrane using coelenterazine luciferase substrate incubated for 5 mins by BRET assay. Format: functional, cell-based, HEK293.
Assay [4] deals with T1, Apelin receptor. The experiment in a line: Agonist activity at human APJ receptor expressed in HEK293 cells co-expressing Rlucll-beta-arrestin2 assessed as induction of beta-arrestin2 recruitment to receptor incubated for 30 mins by BRET assay. The class given is functional, cell-based. On the technique in general: Recruitment of arrestin is a read-out of receptor activation apart from second messengers.

Assay [5] has as its system Rattus norvegicus. Nature of the assay: Effect on mean arterial blood pressure in Sprague-Dawley rat at 65 nmol/kg, iv bolus injection measured after 1 min. The class given is functional, organism-based. In short, it runs like this: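 Male Sprague-Dawley rats (250−300 g) under ketamine/xylazine (87/13 mg/kg i.m.) on a thermostatic pad. Mean arterial pressure recorded through a right carotid catheter. Saline vehicle bolus given, then 5 min later the peptide i.v. at 19.6 nmol/kg (n = 5) or 65 nmol/kg.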

Assay [6] has as its target T2, Apelin receptor (Homo sapiens) (UniProt P35414).
T2 sequence (whole entry): T1 sequence (P35414 whole entry)
Nature of the assay: Agonist activity at human APJ receptor expressed in HEK293 cells co-expressing Rlucll-beta-arrestin2 assessed as induction of beta-arrestin2 recruitment to receptor incubated for 30 mins by BRET assay relative to control. The class given is functional, cell-based. An outline of the steps:
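HEK293 cells transiently transfected with PEI, carrying hAPJ-GFP10 and RlucII-β-arrestin2. Cells replated at 50 000/well after 24 h, washed, and placed in HBSS. Ligand given at 10⁻⁵ to 10⁻¹¹ M for 30 min at room temperature. 5 μM coelenterazine 400A added, BRET² ratio GFP10/RlucII read. EC50 from dose-response fit; three experiments, each in triplicate.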

As a reminder, the pKi is −log10 of the Ki, conventionally taken in molar units. The low end stands for a large Ki, the high end for a small Ki. As usually defined, the pEC50 is the negative decadic logarithm of the EC50, by convention in mol/L. What is called Emax is the greatest response seen or fitted, relative to the assay's reference.

pEC50, pKi: −log10 of the molar value. Calls of active or inactive are those of the source. The rule behind the calls is not given here.

In assay [1], `CCCC[C@H](NC(=O)[C@@H]1CCCN1C(=O)CNC(=O)[C@H](CCCCN)NC(=O)[C@H](Cc1cnc[nH]1)NC(=O)[C@H](CO)NC(=O)[C@H](CC(C)C)NC(=O)[C@H](CCCNC(=N)N)NC(=O)[C@@H]1CCCN1C(=O)[C@H](CCCNC(=N)N)NC(=O)[C@@H]1CCC(=O)N1)C(=O)N1CCC[C@H]1C(=O)N[C@H](Cc1cc(C2CCCC2)c(OCc2ccccc2)c(C2CCCC2)c1)C(=O)O` showed a pKi of 7.89. In addition, the pEC50 in assay [2] is 7.66; in assay [3], 6.85; in assay [4] it was 6.44. The result in assay [5] was inactive. The Emax in assay [6] was found to be 53%.

The values are drawn from ChEMBL document CHEMBL4808162, “Constraining the Side Chain of C-Terminal Amino Acids in Apelin-13 Greatly Increases Affinity, Modulates Signaling, and Improves the Pharmacokinetic Profile” (J Med Chem, 2021).
